Measurements from ChEMBL document CHEMBL3992522, “Antileishmanial Activity of Pyrazolopyridine Derivatives and Their Potential as an Adjunct Therapy with Miltefosine” (J Med Chem, 2017).
≈ marks a conversion by molar mass, not a printed value. Calls of active or inactive are those of the source. No cut-off for these calls is given here.

Legend:
Leishmania donovani [1] = experiment: Antileishmanial activity against Leishmania donovani MHOM/IN/80/DD8 amastigote forms harboring luciferase gene infected in mouse J774 cells after 72 hrs by Steady-Glo reagent based two fold dilution assay; format: functional; details: MHOM/IN/80/DD8, 72 h
Outline: (§1)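 Promastigotes or J774-resident amastigotes treated 72 h with six two-fold dilutions from 200 µM down to 6.25 µM. Luciferase RLU fitted by four-parameter Hill non-linear regression to derive the […] inhibitory concentration (MIC).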

[2] = Selectivity index, ratio of CC50 for mouse J774 cells to IC50 for Leishmania donovani MHOM/IN/80/DD8 amastigote forms infected in mouse J774 cells; format: toxicity, cell-based; details: read-out: Ratio CC50/IC50
Outline: (§2)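 CC50: Vero or J774 cells (1×10^5/well) exposed 72 h to seven two-fold dilutions, 500–7.81 μM; MTT 2 h at 37 °C, formazan in DMSO read at 540 nm. IC50: luciferase-expressing Dd8 amastigotes in J774 macrophages (1:8), 72 h, luminescence, four-parameter Hill fit. SI = CC50/IC50, IC50 mean of three experiments.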

Leishmania donovani [3] = experiment: Antileishmanial activity against Leishmania donovani amastigote forms infected in Balb/c mouse assessed as inhibition of parasitic burden in spleen at 200 mg/kg, ip administered for 5 consecutive days measured on day 7 post last treatment by Giemsa staining based assay relative to control; format: functional
Leishmania donovani [4] = experiment: Antileishmanial activity against Leishmania donovani MHOM/IN/80/DD8 promastigote forms harboring luciferase gene at 50 uM after 72 hrs by Steady-Glo reagent based luminescence assay relative to control; format: functional; details: MHOM/IN/80/DD8, 72 h, read-out: GI
Outline: (§3)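 Exponential-phase Dd8-Luc promastigotes at 1×10^6/mL in M199 with 10% FBS, 24 °C, given 50 and 25 µM for 72 h. Vehicle 0.1% DMSO. Steady-Glo added 1:1, luminescence (RLU) read. IC50 from four-parameter Hill regression, derived only where inhibition exceeded 90%. Means of at least three independent experiments.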

Leishmania donovani [5] = experiment: Antileishmanial activity against Leishmania donovani MHOM/IN/80/DD8 amastigote forms harboring luciferase gene infected in mouse J774 cells at 50 uM up to 72 hrs by Giemsa staining based assay relative to control; format: functional; details: MHOM/IN/80/DD8, J774, 72 h
Outline: (§4)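 J774 macrophages in chamber slides infected with Dd8 promastigotes (1:10 cell:parasite in methods; 1:8 in legend) for 24 h, then treated 48 and 72 h. Cells methanol-fixed, stained with 20% Giemsa. Amastigotes per 100 macrophages counted against untreated infected controls.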

Leishmania donovani [6] = experiment: Antileishmanial activity against Leishmania donovani amastigote forms infected in Balb/c mouse assessed as inhibition of parasitic burden in liver up to 100 mg/kg, ip administered for 5 consecutive days measured on day 7 post last treatment by Giemsa staining based assay relative to control; format: functional
Leishmania donovani [7] = experiment: Antileishmanial activity against Leishmania donovani amastigote forms infected in Balb/c mouse assessed as inhibition of parasitic burden in spleen up to 100 mg/kg, ip administered for 5 consecutive days measured on day 7 post last treatment by Giemsa staining based assay relative to control; format: functional
[8] = Stability in pH 1.2 simulated gastric fluid at 5 ug/ml after 120 mins by HPLC method
Outline: (§5)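 Incubated in simulated gastric fluid (pH 1.2) or simulated intestinal fluid (pH 6.5); percentage remaining intact determined after 120 min.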

Liver = experiment: Intrinsic clearance in mouse liver S9 fractions assessed per mg protein at 1 mM in presence of NADPH by HPLC method; format: ADME; details: s9, 1000 µM
[9] = Metabolic stability in mouse liver S9 fractions at 1 mM after 60 mins in presence of NADPH by HPLC method; format: ADME; details: read-out: Stability
Leishmania donovani [10] = experiment: Antileishmanial activity against Leishmania donovani MHOM/IN/80/DD8 promastigote forms harboring luciferase gene at 25 uM after 72 hrs by Steady-Glo reagent based luminescence assay relative to control; format: functional; details: MHOM/IN/80/DD8, 72 h, read-out: GI; outline: as §3
Leishmania donovani [11] = experiment: Antileishmanial activity against Leishmania donovani MHOM/IN/80/DD8 promastigote forms harboring luciferase gene at 50 uM up to 72 hrs by MTT assay relative to control; format: functional; details: MHOM/IN/80/DD8, 72 h
Leishmania donovani [12] = experiment: Antileishmanial activity against Leishmania donovani MHOM/IN/80/DD8 amastigote forms harboring luciferase gene infected in mouse J774 cells at 25 uM after 72 hrs by Steady-Glo reagent based luminescence assay relative to control; format: functional; details: for inhibition of growth at 25 µM: MHOM/IN/80/DD8, J774, 72 h, read-out: GI
Outline: (§6)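 Stationary-phase luciferase-expressing Dd8 promastigotes infected into J774 macrophages (4×10^4/mL seeded, 24 h, 37 °C, 5% CO2) at 1:8 macrophage:parasite for 24 h. Non-internalised parasites washed off. Compounds added at 50 and 25 µM in RPMI/10% FBS for 72 h. Lysis with Steady-Glo luciferin reagent plus PBS, luminescence read. Inhibition relative to untreated infected controls.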

[13] = Cytotoxicity against mouse J774 cells assessed as reduction in cell viability after 72 hrs by MTT assay; format: cell-based
Outline: (§7)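 Vero and J774 cells seeded at 1×10^5 per well for 24 h, then exposed 72 h to seven two-fold dilutions from 500 to 7.81 μM. MTT solution (5 mg/mL stock) added for 2 h at 37 °C, formazan dissolved in DMSO and read at 540 nm. CC50 derived by the Huber and Koella method.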

Leishmania donovani [14] = experiment: Antileishmanial activity against Leishmania donovani MHOM/IN/80/DD8 amastigote forms harboring luciferase gene infected in mouse J774 cells at 6.25 to 12.5 uM up to 4 days by Steady-Glo reagent based luminescence assay; format: functional, cell-based
Outline: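 Infected J774 macrophages held at 37 °C with two-fold dilutions from 200 to 6.25 µM. Intracellular amastigote growth followed by luciferase activity in lysed macrophages, expressed as RLU, over time. Three independent experiments.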

[15] = Selectivity index, ratio of CC50 for African green monkey Vero cells to IC50 for Leishmania donovani MHOM/IN/80/DD8 amastigote forms infected in mouse J774 cells; format: toxicity, cell-based; details: read-out: Ratio CC50/IC50; outline: as §2
Leishmania donovani [16] = experiment: Antileishmanial activity against Leishmania donovani MHOM/IN/80/DD8 promastigote forms harboring luciferase gene at 6.25 to 12.5 uM up to 4 days by Steady-Glo reagent based luminescence assay; format: functional
Outline: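 Log-phase luciferase promastigotes at 1.0×10^6 at 24 °C, pH 7.4, given two-fold dilutions from 200 to 6.25 µM. RLU in lysed cultures measured daily for up to 4 days to plot growth curves. Three independent experiments.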

Leishmania donovani [17] = experiment: Antileishmanial activity against Leishmania donovani MHOM/IN/80/DD8 promastigote forms harboring luciferase gene after 72 hrs by Steady-Glo reagent based luminescence assay; format: functional; details: MHOM/IN/80/DD8, 72 h; outline: as §3
[18] = Stability in pH 6.5 simulated intestinal fluid at 5 ug/ml after 120 mins by HPLC method; outline: as §5
Leishmania donovani [19] = experiment: Antileishmanial activity against Leishmania donovani MHOM/IN/80/DD8 amastigote forms harboring luciferase gene infected in mouse J774 cells at 50 uM after 72 hrs by Steady-Glo reagent based luminescence assay relative to control; format: functional; details: for inhibition of growth at 50 µM: MHOM/IN/80/DD8, J774, 72 h, read-out: GI; outline: as §6
Leishmania donovani [20] = experiment: Antileishmanial activity against Leishmania donovani MHOM/IN/80/DD8 promastigote forms harboring luciferase gene at 9.59 uM up to 72 hrs by MTT assay relative to control; format: functional; details: MHOM/IN/80/DD8, 72 h
Leishmania donovani [21] = experiment: Antileishmanial activity against Leishmania donovani MHOM/IN/80/DD8 promastigote forms harboring luciferase gene after 72 hrs by Steady-Glo reagent based two fold dilution assay; format: functional; details: MHOM/IN/80/DD8, 72 h; outline: as §1
Leishmania donovani [22] = experiment: Antileishmanial activity against Leishmania donovani MHOM/IN/80/DD8 amastigote forms harboring luciferase gene infected in mouse J774 cells at 7.36 uM up to 72 hrs by Giemsa staining based assay relative to control; format: functional; details: MHOM/IN/80/DD8, J774, 72 h; outline: as §4
[23] = Metabolic stability in mouse liver S9 fractions assessed as rate constant for metabolism at 1 mM after 60 mins in presence of NADPH by HPLC method; format: ADME, tissue-based
[24] = Cytotoxicity against African green monkey Vero cells assessed as cell viability up to 200 uM after 72 hrs by MTT assay relative to control; format: cell-based; details: chlorocebus sabaeus, read-out: Activity
[25] = Half life in mouse liver S9 fractions at 1 mM in presence of NADPH by HPLC method; format: ADME, tissue-based
Leishmania donovani [26] = experiment: Antileishmanial activity against Leishmania donovani MHOM/IN/80/DD8 amastigote forms harboring luciferase gene infected in mouse J774 cells after 72 hrs by Steady-Glo reagent based luminescence assay; format: functional, cell-based; details: MHOM/IN/80/DD8, J774, 72 h
Leishmania donovani [27] = experiment: Antileishmanial activity against Leishmania donovani amastigote forms infected in Balb/c mouse assessed as inhibition of parasitic burden in liver at 200 mg/kg, ip administered for 5 consecutive days measured on day 7 post last treatment by Giemsa staining based assay relative to control; format: functional
[28] = Cytotoxicity against African green monkey Vero cells assessed as reduction in cell viability after 72 hrs by MTT assay; format: cell-based; details: chlorocebus sabaeus; outline: as §7
[29] = Cytotoxicity against mouse J774 cells assessed as cell viability […] after 72 hrs by MTT assay relative to control; format: cell-based; details: read-out: Activity; outline: as §7

## COc1ccc(OC)c(C2C3=C(CC(C)(C)CC3=O)Nc3c2c(-c2c[nH]c4ccccc24)nn3-c2ccc(Cl)c(Cl)c2)c1 (configuration not stated)
Leishmania donovani [1]
  MIC: 50 µM (≈ 30.7 µg/mL)
[2]
  selectivity ratio: 65.5
Leishmania donovani [3]
  Imax: 68%
Leishmania donovani [4]
  inhibition of growth at 50 µM: 90.6%
Leishmania donovani [5]
  inhibition at 50 µM: > 93%
Leishmania donovani [6]
  inhibition (INH): >50%
Leishmania donovani [7]
  inhibition (INH): >50%
[8]
  Stability: 75%
Liver
  CLH: 34.65 µL/min
[9]
  remaining at 1 h, 1000 µM: 31%
Leishmania donovani [10]
  inhibition of growth at 25 µM: 85.9%
Leishmania donovani [11]
  inhibition at 50 µM: > 95%
Leishmania donovani [12]
  inhibition of growth at 25 µM: 91.5%
[13]
  CC50 at 72 h: 482 µM
Leishmania donovani [14]
  Activity: Active
[15]
  selectivity ratio: 67.6
Leishmania donovani [16]
  Activity: Active
Leishmania donovani [17]
  IC50: 9.59 µM
[18]
  Stability: 58%
Leishmania donovani [19]
  inhibition of growth at 50 µM: 95.8%
Leishmania donovani [20]
  inhibition at 9.59 µM: > 95%
Leishmania donovani [21]
  MIC: 50 µM (≈ 30.7 µg/mL)
Leishmania donovani [22]
  inhibition at 7.36 µM: > 93%
[23]
  k el at 1 h, 1000 µM: 0.000283 s⁻¹
[24]
  viability at 72 h: > 95%
[25]
  half-life at 1000 µM: 40 min
Leishmania donovani [26]
  IC50: 7.36 µM
Leishmania donovani [27]
  Imax: 62%
[28]
  CC50 at 72 h: 498 µM
[29]
  viability at 72 h: > 95%

## CC1(C)CC(=O)C2=C(C1)Nc1c(c(-c3c[nH]c4ccccc34)nn1-c1ccc(Cl)cc1)C2c1cccs1 (configuration not stated)
Leishmania donovani [4]
  inhibition of growth at 50 µM: 86.5%
Leishmania donovani [10]
  inhibition of growth at 25 µM: 82.5%
Leishmania donovani [12]
  inhibition of growth at 25 µM: 43.8%
Leishmania donovani [19]
  inhibition of growth at 50 µM: 51.7%

## COc1cc(C2C3=C(CCC3=O)Nc3c2c(-c2c[nH]c4ccccc24)nn3-c2ccc(Cl)cc2)cc(OC)c1OC (configuration not stated)
Leishmania donovani [4]
  inhibition of growth at 50 µM: 81.2%
Leishmania donovani [10]
  inhibition of growth at 25 µM: 78.4%
Leishmania donovani [12]
  inhibition of growth at 25 µM: 45.2%
Leishmania donovani [19]
  inhibition of growth at 50 µM: 59.6%

## COc1ccc(-c2c3c(nc4c2c(-c2c[nH]c5ccccc25)nn4-c2ccc(Cl)cc2)CC(C)(C)CC3=O)cc1
Leishmania donovani [4]
  inhibition of growth at 50 µM: 52%
Leishmania donovani [10]
  inhibition of growth at 25 µM: 44.3%
Leishmania donovani [12]
  growth inhibition (GI): inactive
Leishmania donovani [19]
  growth inhibition (GI): inactive
